ChEMBL document CHEMBL1132485, “Synthesis and biological evaluation of a potent E-selectin antagonist” (J Med Chem, 1999)
Where “and” joins values, the source holds several entries; their conditions need not be identical. Identical values can stand only once.

Key:
[1] = organism: Mus musculus; test: Inhibitory effect in a thioglycollate induced peritonitis model of acute inflammation in mice; type: functional
[2] = molecular target: T1, E-selectin (Homo sapiens, UniProt P16581); test: In vitro inhibitory activity against Selectin E
T1 sequence (P16581 whole entry): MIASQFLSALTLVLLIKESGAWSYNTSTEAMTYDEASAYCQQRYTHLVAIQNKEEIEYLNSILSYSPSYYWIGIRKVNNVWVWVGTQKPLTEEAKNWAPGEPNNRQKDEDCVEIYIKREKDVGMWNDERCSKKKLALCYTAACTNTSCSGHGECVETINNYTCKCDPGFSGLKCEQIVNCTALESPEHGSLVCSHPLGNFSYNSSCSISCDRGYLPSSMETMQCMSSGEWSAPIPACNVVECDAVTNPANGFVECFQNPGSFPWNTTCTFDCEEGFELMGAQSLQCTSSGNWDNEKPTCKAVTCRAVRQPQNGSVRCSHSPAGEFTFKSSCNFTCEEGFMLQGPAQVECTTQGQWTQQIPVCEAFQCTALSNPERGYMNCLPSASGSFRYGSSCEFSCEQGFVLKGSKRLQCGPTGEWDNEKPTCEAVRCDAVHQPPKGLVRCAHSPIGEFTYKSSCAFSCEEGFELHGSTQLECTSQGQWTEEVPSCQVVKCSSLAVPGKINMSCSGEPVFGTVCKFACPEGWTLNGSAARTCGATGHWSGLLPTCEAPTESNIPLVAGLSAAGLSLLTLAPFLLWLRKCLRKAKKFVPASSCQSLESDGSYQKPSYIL
Method in brief: (§1)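 Cell-free competitive binding assay in which immobilized E-selectin is incubated with a multivalent polylysine/sialyl Lewis^a conjugate and then treated with test compounds. The sLe^x tetrasaccharide is run as a reference on every plate. Relative IC50 is IC50(test)/IC50(sLe^x) from the same plate. Data come from three separate assays.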

[3] = molecular target: T2, E-selectin (Homo sapiens) (UniProt P16581); test: Ratio of IC50 of compound to IC50 of sLex; type: functional; method in brief: as §1
T2 sequence (whole entry): T1 sequence (P16581 whole entry)

[4] = molecular target: T1, E-selectin; test: In vitro inhibitory activity against Selectin E measured by sLex(static cell free ligand binding assay); method in brief: as §1

Row | IC50 [2] | Relative IC50 [3] | IC50 [4] | Compound | ED50 [1]
1 | 33 µM and 24 µM and 51 µM and 36 µM | 0.031 [middle of 4 runs] |  | C[C@@H]1O[C@@H](O[C@@H]2[C@H](CO)OCC[C@H]2O[C@@H]2O[C@@H](CO)[C@H](O)C(O[C@@H](CC3CCCCC3)C(=O)[O-])[C@@H]2O)[C@@H](O)[C@@H](O)[C@@H]1O.[Na+] (some centres undefined) | 15 mg/kg
2 |  |  | 1180 µM and 889 µM and 1310 µM and 1130 µM | COC(=O)CCCCCCCCO[C@@H]1C[C@@H](CO)[C@@H](O[C@@H]2O[C@@H](O)[C@H](O)[C@H](O[C@]3(C(=O)O)C[C@@H](O)[C@@H](NC(C)=O)[C@H]([C@H](O)[C@H](O)CO)O3)[C@@H]2O)[C@H](O[C@@H]2O[C@@H](C)[C@@H](O)[C@H](O)[C@@H]2O)[C@@H]1NC(C)=O | 
